Active and inactive are the calls of the source. The rule behind the calls is not given here.
What was measured:
[1] = biological target: T1, Prostaglandin G/H synthase 2 (Homo sapiens, UniProt P35354); assay: Inhibition of COX2 in LPS-stimulated human monocytes assessed as reduction in PGE2 production by LC-tandem MIS analysis; type: cell-based
T1 sequence (P35354 whole entry): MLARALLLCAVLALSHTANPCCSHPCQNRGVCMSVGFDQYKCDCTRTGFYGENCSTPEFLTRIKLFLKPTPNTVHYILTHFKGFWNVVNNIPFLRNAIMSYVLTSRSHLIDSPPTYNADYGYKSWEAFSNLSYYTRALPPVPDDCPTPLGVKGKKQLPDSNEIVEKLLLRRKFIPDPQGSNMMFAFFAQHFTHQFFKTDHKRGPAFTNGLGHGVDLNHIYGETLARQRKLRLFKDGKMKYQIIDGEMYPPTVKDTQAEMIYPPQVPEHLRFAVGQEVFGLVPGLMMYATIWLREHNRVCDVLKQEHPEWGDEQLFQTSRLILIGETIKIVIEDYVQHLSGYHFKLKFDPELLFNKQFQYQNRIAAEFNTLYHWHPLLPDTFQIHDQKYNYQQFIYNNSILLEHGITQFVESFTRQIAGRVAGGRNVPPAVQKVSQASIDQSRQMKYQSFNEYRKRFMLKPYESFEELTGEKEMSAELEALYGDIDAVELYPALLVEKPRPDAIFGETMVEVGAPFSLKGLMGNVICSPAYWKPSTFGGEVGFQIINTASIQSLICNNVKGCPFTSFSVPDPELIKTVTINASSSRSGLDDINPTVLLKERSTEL
Outline: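 Human monocytes resuspended in HBSS and pretreated with increasing compound concentrations before LPS challenge. PGE2 quantified by LC−MS/MS using PGE2-d4 isotope-dilution internal standard.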

[2] = biological target: T2, Bifunctional epoxide hydrolase 2 (Rattus norvegicus, UniProt P80299); assay: Inhibition of phosphatase activity of full length rat soluble epoxide hydrolase pre-incubated for 30 mins before FDP substrate addition by fluorescence based assay
T2 sequence (P80299 whole entry): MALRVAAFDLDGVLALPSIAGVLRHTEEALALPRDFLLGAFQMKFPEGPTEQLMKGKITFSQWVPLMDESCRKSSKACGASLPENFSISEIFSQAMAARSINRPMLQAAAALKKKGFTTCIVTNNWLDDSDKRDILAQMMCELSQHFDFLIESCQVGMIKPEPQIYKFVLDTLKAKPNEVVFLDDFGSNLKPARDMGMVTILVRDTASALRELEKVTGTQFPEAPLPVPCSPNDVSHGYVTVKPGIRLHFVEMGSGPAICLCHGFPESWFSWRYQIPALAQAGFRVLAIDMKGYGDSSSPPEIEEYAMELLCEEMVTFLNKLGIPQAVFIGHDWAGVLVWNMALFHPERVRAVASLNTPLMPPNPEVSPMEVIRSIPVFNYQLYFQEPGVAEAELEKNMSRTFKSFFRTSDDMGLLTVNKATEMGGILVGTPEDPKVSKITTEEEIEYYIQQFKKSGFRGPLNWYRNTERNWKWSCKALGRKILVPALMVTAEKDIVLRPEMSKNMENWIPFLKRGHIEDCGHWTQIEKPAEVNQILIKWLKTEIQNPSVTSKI

[3] = Cmax in Sprague-Dawley rat at 30 mg/kg, po monitored over 8 hrs by LC-MS analysis; type: ADME, organism-based; design: dose 30 mg/kg, route oral; conditions: in vivo
Outline: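 Male Sprague-Dawley rats (n = 3) given a single oral dose of 30 mg/kg. Plasma compound concentration followed over 8 h. Cmax and half-life derived from the plasma concentration–time profile.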

Homo sapiens [4] = species: Homo sapiens
[5] = biological target: T3, Bifunctional epoxide hydrolase 2 (Homo sapiens) (UniProt P34913); assay: Induction of stabilization of hexa-His-tagged human soluble epoxide hydrolase C-terminal hydrolase domain expressed in Escherichia coli BL21(DE3) at 50 uM by differential scanning fluorimetry
T3 sequence (whole entry): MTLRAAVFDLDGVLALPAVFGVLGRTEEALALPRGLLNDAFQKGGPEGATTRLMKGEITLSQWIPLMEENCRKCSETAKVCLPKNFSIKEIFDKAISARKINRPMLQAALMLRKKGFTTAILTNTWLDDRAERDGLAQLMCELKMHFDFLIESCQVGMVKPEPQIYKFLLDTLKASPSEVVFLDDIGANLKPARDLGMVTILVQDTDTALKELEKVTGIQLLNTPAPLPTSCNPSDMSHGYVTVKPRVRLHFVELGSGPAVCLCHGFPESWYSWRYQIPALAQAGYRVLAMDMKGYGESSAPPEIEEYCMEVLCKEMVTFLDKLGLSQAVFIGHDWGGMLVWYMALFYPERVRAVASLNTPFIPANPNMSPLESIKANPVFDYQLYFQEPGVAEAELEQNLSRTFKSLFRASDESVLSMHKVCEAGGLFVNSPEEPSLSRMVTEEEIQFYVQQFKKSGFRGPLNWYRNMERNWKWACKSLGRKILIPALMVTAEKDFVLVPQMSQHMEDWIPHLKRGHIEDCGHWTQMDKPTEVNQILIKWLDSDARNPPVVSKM

Homo sapiens [6] = species: Homo sapiens; assay: Inhibition of soluble epoxide hydrolase N-terminal phosphatase domain in human PBMC assessed as reduction in MAG/LPA ratio at 30 uM incubated for 24 hrs by LC-MS/MS analysis
[7] = Competitive inhibition of hexa-His-tagged human soluble epoxide hydrolase N-terminal phosphatase domain expressed in Escherichia coli BL21(DE3) pre-incubated for 30 mins before DiFMUP substrate addition by fluorescence based assay
[8] = Binding affinity to hexa-His-tagged human soluble epoxide hydrolase N-terminal phosphatase domain expressed in Escherichia coli BL21(DE3) by ITC assay
Outline: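 Inverse-mode ITC with 185 μM freshly prepared sEH-P in the syringe and inhibitor in the cell. Both in 50 mM acetate, 10 mM MgCl2, 5% glycerol, pH 5.75 with 2% DMSO. Run at 25 °C, 350 rpm stirring, 20−25 injections of 8−10 μL, 200 s spacing. Inhibitor concentration chosen to optimize curve shape. Heats fitted to a single-site model.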

Rattus norvegicus [9] = assay: Inhibition of sEH-H in Sprague-Dawley rat assessed as effect on ratio of 14,15-EET to 14,15-DHET in plasma at 30 mg/kg, po after 8 hrs by LC-MS/MS analysis; type: functional, organism-based
Outline: (§1)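 Male Sprague-Dawley rats given a single oral dose of 30 mg/kg or vehicle (n = 3 per group). Plasma collected 8 h later. Epoxy fatty acid/diol ratios and LPA/corresponding MAG ratios quantified by LC−MS/MS.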

Rattus norvegicus [10] = assay: Inhibition of sEH-P in Sprague-Dawley rat assessed as effect on ratio of sn1-18:1 LPA to corresponding monoacylglycerol species in plasma at 30 mg/kg, po after 8 hrs by LC-MS/MS analysis; type: functional, organism-based; outline: as §1
[11] = biological target: T4, Bifunctional epoxide hydrolase 2 (Homo sapiens, UniProt P34913); assay: Inhibition of hexa-His-tagged human soluble epoxide hydrolase C-terminal hydrolase domain expressed in Escherichia coli BL21(DE3) pre-incubated for 30 mins before PHOME substrate addition by fluorescence based assay
T4 sequence (P34913 whole entry): T3 sequence (whole entry)

Homo sapiens [12] = species: Homo sapiens; assay: Induction of stabilization of hexa-His-tagged human soluble epoxide hydrolase N-terminal phosphatase domain expressed in Escherichia coli BL21(DE3) at 50 uM by differential scanning fluorimetry

IC50 [1] | IC50 [2] | Cmax [3] | ΔTm (Homo sapiens [4]) | Activity [5] | inhibition (Homo sapiens [6]) | IC50 [11] | Activity (Homo sapiens [12]) | SMILES | Ki [7] | Kd [8] | inhibition (Rattus norvegicus [9]) | inhibition (Rattus norvegicus [10])
110 nM | 62500 nM |  |  |  |  |  |  | O=C(O)CCc1nc(-c2ccccc2)c(-c2ccccc2)o1 [OXAPROZIN] |  |  |  | 
420 nM |  | 128 µM | 6.6 °C | inactive | Active | 12000 nM | Active | O=C(O)CCCc1nc(-c2ccc(Cl)c(Cl)c2)c(-c2ccccc2)o1 | 50 nM | 300 nM | inactive | Active
